S100A4 MyoIIA: S100A4-myosin IIA interaction inhibition; P26447; S100A4/TAMRA-MyoIIA peptide fluorescence polarization; inhibition, % at 10.7 µM; 360,000 tested, 0.14% active; AID 652163;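 active = mean inhibition of at least 70% across replicates, with every replicate also reaching that level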
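Material: S100A4 monomer protein | Medium: HEPES pH 7.2 with CaCl2, KCl, NaCl, DTT, Triton | Reagent: Labelled myosin peptide probe, 5 nM | Doses: One dose per compound | Times: 5 min incubation before reading | Benchmarks: Neutral control DMSO, positive control TFP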
SIRT5 block: sirtuin-5 (human) deacylase inhibition | Q9NXA8 | AID 652115 | inhibition, % at 15 µM | 330,000 tested, 1.1% active | Purified SirT5, succinyl-peptide AMC, trypsin-coupled fluorescence; in the data active = inhibition above about 15%
AF4-AF9 inh: MLL-AF4/AF9 protein interaction inhibition; P42568; AlphaScreen, biotin-AF4 peptide binding to FLAG-AF9; inhibition, % at 10 µM; 350,000 tested, 0.47% active; AID 651704;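 active = every replicate reaching a set inhibition limit, whatever the replicate mean, cut at about 25% in these data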;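 note: 0% = plate neutral control median and 100% = total signal loss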
Ecoli rRNA inh: inhibits bacterial ribosomal RNA function over humanized ribosomes; E. coli WT GFP vs humanized-ribosome RFP mutants, fluorescence, 24 h; hits give low values; DMSO median 0, no signal -100; GFP signal change (wild-type ribosome), % (no concentration beside the values); 350,000 tested, 1.6% active;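 active = significant combined selectivity score with lowered wild-type GFP, culture density cut under 30%, mutant RFP and density less affected; inactive = any of these conditions unmet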
E-selectin induc: E-selectin induction on HUVECs; P16581; HUVEC E-selectin immunofluorescence imaging; normalized: neutral wells 0, TNF-alpha wells 100; activation, % at 7.58 µM; 260,000 tested, 0.37% active; AID 686992;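 active = mean E-selectin-positive cell signal at least 10% of the positive control, reached in at least 60% of replicates, without over 20% cell loss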
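material = human umbilical vein endothelial cells (HUVEC), E-selectin induction | quantity = 3,000 cells/well | medium = EGM-2 growth medium on 0.1% gelatin-coated wells | technique = immunofluorescence imaging | read-out basis = % PE-positive cells | control set = TNF-alpha positive control, DMSO neutral control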
ERAP1 HTS inh: ERAP1 (human) enzyme inhibition. recombinant ERAP1, Leu-AMC fluorescence, 60 min. 340,000 tested, 0.15% active. Q9NZ08. AID 652197. inhibition, % at 10.7 µM;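 active = mean replicate inhibition of at least 30%, or all replicates individually reaching that 30% level; inactive = mean below 30% and not every replicate reaching it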;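 note: 0% = neutral control wells and 100% = L-leucinethiol positive control wells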
Target sequence (Q9NZ08 whole entry, looked up): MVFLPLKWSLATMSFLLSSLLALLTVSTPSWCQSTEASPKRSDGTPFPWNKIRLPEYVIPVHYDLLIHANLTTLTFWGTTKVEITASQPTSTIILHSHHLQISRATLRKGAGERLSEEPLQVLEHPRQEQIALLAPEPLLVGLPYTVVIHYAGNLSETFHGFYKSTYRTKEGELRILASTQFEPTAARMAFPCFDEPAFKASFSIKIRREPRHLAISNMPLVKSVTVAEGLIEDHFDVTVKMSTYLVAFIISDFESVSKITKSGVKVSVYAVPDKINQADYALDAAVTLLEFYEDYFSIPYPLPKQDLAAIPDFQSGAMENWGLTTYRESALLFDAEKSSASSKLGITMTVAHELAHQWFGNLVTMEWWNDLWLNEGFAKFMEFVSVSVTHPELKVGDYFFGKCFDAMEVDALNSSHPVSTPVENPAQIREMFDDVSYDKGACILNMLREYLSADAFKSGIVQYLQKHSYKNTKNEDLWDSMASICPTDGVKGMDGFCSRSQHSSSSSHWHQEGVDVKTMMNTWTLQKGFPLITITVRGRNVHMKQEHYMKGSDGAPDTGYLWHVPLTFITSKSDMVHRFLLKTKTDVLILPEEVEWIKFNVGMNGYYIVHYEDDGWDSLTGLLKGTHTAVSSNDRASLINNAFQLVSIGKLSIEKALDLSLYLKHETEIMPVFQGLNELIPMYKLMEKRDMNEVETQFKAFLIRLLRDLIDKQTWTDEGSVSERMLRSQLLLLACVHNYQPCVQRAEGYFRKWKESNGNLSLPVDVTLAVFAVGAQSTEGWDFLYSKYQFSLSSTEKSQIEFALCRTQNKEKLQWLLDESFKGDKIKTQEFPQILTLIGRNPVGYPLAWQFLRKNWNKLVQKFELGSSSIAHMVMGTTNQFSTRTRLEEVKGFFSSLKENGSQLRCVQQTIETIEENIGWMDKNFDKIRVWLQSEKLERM
Starred values were filed as active, the others as inactive; ? = inconclusive; / = not tested or not shown; ! = not confirmed by another sample. An excerpt weighted towards active compounds, which were near 3.4% of everything screened.

SMILES	S100A4 MyoIIA	SIRT5 block	AF4-AF9 inh	Ecoli rRNA inh	E-selectin induc	ERAP1 HTS inh
COc1ccc2nc3cc(Cl)ccc3c(Nc3ccc(O)c(CN4CCN(C)CC4)c3)c2c1	9	2	59*	-48	0	-27
COc1ccc(CNS(=O)(=O)NCc2ccc(C)cc2)cc1OC	-2	1	-2	-1	/	-1
CC(C)N(C(=O)[C@H]1C[C@H](CC(=O)NC(C)(C)C)C(=O)N2CCc3c([nH]c4cc(-c5ccco5)ccc34)[C@]12C)C(C)C	2	27*	9	-1	0	-3
C[C@H](NC(=O)C[C@H]1CC[C@H](NC(=O)C2CCC2)[C@H](CO)O1)c1ccccc1	3	7	0	3	0	2
COc1ccc(NC(=O)N(C)C[C@@H]2Oc3c(NS(=O)(=O)c4cccs4)cccc3C(=O)N([C@@H](C)CO)C[C@@H]2C)cc1	-24	-2	1	3	1	2
Cc1ncc(CO)c(/C=N/NC(=O)c2cc(Br)ccc2O)c1O	1	1	28*	-51	/	-2
CN1CCN(C(=O)C2=C[C@H](C3CCCCC3)C[C@H](OCc3ccc(CO)cc3)O2)CC1	-10	30*!	2	0	1	4
COc1ccccc1-c1ccc([C@H]2[C@@H](CO)N(C(=O)C3CCOCC3)[C@H]2C#N)cc1	-3	5	1	0	0	3
Cc1ccccc1S(=O)(=O)N1CCCCN2[C@H](C1)[C@H](c1ccc(-c3ccccc3)cc1)[C@@H]2CO	-6	14	-5	/	/	1
C[C@H](CO)N1C[C@H](C)[C@@H](CN(C)C(=O)c2ccc(N3CCN(C)CC3)cc2)OCc2cnnn2CCCC1=O	-1	33*!	-5	2	0	1
COc1ccc(S(=O)(=O)Nc2ccc3c(c2)C(=O)N([C@H](C)CO)C[C@H](C)[C@@H](CN(C)C)OCCCC[C@@H](C)O3)cc1	7	-1	-8	3	0	-5
Cc1ccc(S(=O)(=O)Nc2ccc3c(c2)C(=O)N([C@H](C)CO)C[C@H](C)[C@@H](CN(C)Cc2ccc(C(F)(F)F)cc2)OCCCC[C@H](C)O3)cc1	-7	21*	2	-6	/	0
C[C@H](CO)N1C[C@H](C)[C@@H](CN(C)C(=O)Nc2cccc(F)c2)Oc2ncc(C3=CCCC3)cc2C1=O	11	2	1	-5	0	1
Cc1[nH]c2ccccc2c1C(=O)C(=O)N1CCN(c2ccccc2Cl)CC1	-4	34*	1	0	2	1
CN(C(=O)c1cccc(NC(=O)Cc2ccc(NC(=O)C3CCN(C(=O)C4CCC4)CC3)cc2)c1)C1CC1	1	23*	2	4	0	0
CN=c1scc(-c2ccccc2F)n1/N=C/c1ccc[nH]1	21	1	45*	-22*	/	-2
CC(C)CC#Cc1ccc2c(c1)O[C@H](CN(C)Cc1ccc3c(c1)OCO3)[C@H](C)CN([C@H](C)CO)S2(=O)=O	-8	14*	2	1	/	-2
COc1ccccc1-c1ccccc1[C@H]1[C@@H](C#N)N(C(=O)C2CC2)[C@H]1CO	6	1	-2	3	?	0
CC(C)NC(=O)Nc1ccc2c(c1)C(=O)N([C@@H](C)CO)C[C@H](C)[C@@H](CN(C)C(=O)Nc1ccc3c(c1)OCO3)OCCCC[C@@H](C)O2	-1	-4	0	0	/	2
Cc1ccc2[nH]c3c(Cl)ncnc3c2c1	-3	1	6	-29*	0	4
CC(C)C#Cc1ccc2c(c1)O[C@H](CN(C)Cc1ccccc1)[C@@H](C)CN([C@H](C)CO)S2(=O)=O	4	1	1	7	0	5
O=C(CN1C(=O)NC2(CCOc3ccccc32)C1=O)c1ccc(Cl)s1 (centres undefined)	-4	-1	0	-32*	/	-7
COc1ccc([C@H]2CC(=O)C[C@@H](CCn3cc(-c4cccnc4)nn3)O2)cc1	-10	33*	-2	9	-4	/
CC1(C(=O)NCc2ccccc2)CSCC(=O)N1CCc1c[nH]c2ccccc12 (centres undefined)	0	0	5	-41*	3	/
CCS(=O)(=O)N1CCC2(CC1)CN(S(=O)(=O)c1cccc(OC)c1)[C@H](CO)c1[nH]c3cc(OC)ccc3c12	5	/	-1	-4	0	-2
SMILES	S100A4 MyoIIA	SIRT5 block	AF4-AF9 inh	Ecoli rRNA inh	E-selectin induc	ERAP1 HTS inh
O=C(Nc1cc(Cl)ccc1-n1cncn1)c1ccc([N+](=O)[O-])o1	-2	-2	-19	-21*	0	2
CC1(c2ccccc2)O[C@@H]2C[C@H]3[C@@H]4CCC5=CC(=O)C=C[C@]5(C)[C@@]4(F)[C@@H](O)C[C@]3(C)[C@]2(C(=O)CO)O1 (some centres undefined)	0	-1	3	-22*	0	0
CCCCNC(=O)c1cc2c(C)cc(C)cc2[nH]1	-3	0	0	-22*	21	-1
CN(Cc1ccc(F)cc1)Cc1nc(-c2ccccc2)no1	5	-3	2	-18	0	-1
COc1ccc(C(=O)N2CC(=O)Nc3ccc(C)cc3C2c2ccccc2)cc1 (centres undefined)	-2	3	1	4	0	7
CC(C)NC(=O)Nc1ccc2c(c1)C(=O)N([C@H](C)CO)C[C@H](C)[C@@H](CN(C)C(=O)CCC(F)(F)F)OCCCC[C@@H](C)O2	-1	1	-2	0	0	-1
COc1ccccc1-c1cnc2c(c1)C(=O)N([C@H](C)CO)C[C@H](C)[C@@H](CN(C)C(=O)c1ccncc1)O2	-3	1	3	-1	0	0
CCOCCCNc1nc2nc3ccc(C)cn3c(=O)c2cc1C(=O)NCC1CCCO1 (centres undefined)	-6	-89	-3	18	0	57*
O=C(O)CC1(CC(=O)NCc2ccncc2)CCCCC1	0	-5	-2	16	0	-3
COc1ccc(NC(=O)Nc2ccc3c(c2)C(=O)N([C@@H](C)CO)C[C@H](C)[C@@H](CN(C)C(=O)Nc2ccc(F)cc2)OCCCC[C@H](C)O3)cc1	1	17*	2	1	0	0
CN1CCN(S(=O)(=O)c2cccc(C(=O)N3CCN(c4ccccc4)CC3)c2)CC1	-8	17*	0	14	1	-5
N=C1/C(=C/c2ccc(-c3cccc(C(=O)O)c3)o2)C(=O)N=C2SC=C(c3ccccc3)N12	-9	-5	1	-21*	/	0
C[C@H](CO)N1C[C@H](C)[C@H](CN(C)S(=O)(=O)c2ccc(Cl)cc2)Oc2c(NC(=O)C3CCCCC3)cccc2C1=O	7	2	2	-4	36*	-2
CN(C)CCCNC(=S)NCC(c1ccc(Cl)cc1Cl)c1c[nH]c2ccccc12 (centres undefined)	-1	-2	35*	-59	1	-2
COc1ccc(C(=O)Nc2ccccc2C(=O)N/N=C/c2ccccn2)cc1OC	0	2	2	-20	/	0
CC(C)C#Cc1ccc([C@H]2[C@@H](CO)N3CCCCN(S(=O)(=O)Cc4ccccc4)C[C@H]23)cc1	-6	4	5	-41	0	1
C[C@H]1CN([C@@H](C)CO)C(=O)Cc2cc(NS(C)(=O)=O)ccc2O[C@H]1CN(C)CC1CC1	3	3	0	2	1	4

High-throughput results: PubChem, Broad Institute
